SMILES strings stand for the structures.

This data set in a line: Toxicity liver stage against HepG2, at 10uM. The following applies: human, HepG2-A16-CD81EGFP cells; read-out: INHIBITION
It counts as cell-based. Also noted: test concentration 10 uM, cell line HepG2-A16-CD81EGFP. The method in brief:
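Uninfected HepG2-A16-CD81EGFP cells, 3 × 10^3 per well, 1536-well, plated on prespotted compound at 10 μM final, parasite-free screening media added to match infected plates; puromycin 10 μM positive, DMSO 0.5% negative; run in parallel with 48 h PbLuc assay at 37 °C, 5% CO2; viability by CellTiter-Glo luminescence, normalized to controls.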
Turning to `COCCn1c(-c2cccc(OC)c2)cnc1NC(=O)NCC(C)C`, the cytotoxicity at 10 µM was determined as 11.4%.
Regarding `COCCN(Cc1ccoc1)C(=O)c1ccc(Cl)s1`, the cytotoxicity at 10 µM was 12.3%.
In the case of `CCSc1ccccc1C(=O)N(CCOC)Cc1ccoc1` it was 13.8%; in that of `CCS(=O)(=O)NCc1nc(C)cc(N2CCCC2)n1`, -0.714%.
In the case of `CN(C)C(=O)N1CC(=O)NCC12CCN(C(=O)c1ccco1)C2` (stereo unspecified) it was -0.125%; in that of `O=C1CC2(CCCCN2C(=O)c2ccoc2)CN1Cc1ccccc1` (stereo unspecified), 6.35%; in that of `C[C@@H]1C[C@H]2CN(S(=O)(=O)c3ccc(F)cc3)C[C@H]2O1`, 3.26%.
`CC(C)n1cnc(C2CN(C)c3ccc(C(=O)NC4CCCC4)cc32)n1` (stereo unspecified): the cytotoxicity at 10 µM amounted to 10.4%.
`O=C1[C@@H]2CCN(Cc3ccc(F)cc3)C[C@@H]2OCCN1c1cccnc1`: the cytotoxicity at 10 µM is 8.82%.
In the case of `CN1CC[C@]2(CN(Cc3cccs3)C[C@H]2c2ccccc2)C1=O`, the cytotoxicity at 10 µM came out at 9.82%.
For `CCO[C@@H]1CCN(c2ccc(C)nn2)[C@@H]1Cc1cnn(C)c1`, the cytotoxicity at 10 µM worked out at 2.2%.
Consider `COCC1CC2(CCNCC2)CN1c1ncccn1` (stereo unspecified), for which the cytotoxicity at 10 µM was 7.51%.
In the case of `COc1ccc(C2CC(=O)Nc3nc(N4CCOCC4)sc32)cc1` (stereo unspecified) it was 10.8%.
In the case of `Cc1cc(C)n(CCNCc2cc(-c3ccc(Cl)cc3)c[nH]c2=O)n1` it was -2.38%.
On to `CC(C)C(=O)N1CCCC(Cc2ccccn2)C1` (stereo unspecified), for which the cytotoxicity at 10 µM is -5.3%.
In the case of `Cc1n[nH]c(C)c1-c1nccnc1CC1CCNC1` (stereo unspecified) it was -4.96%; in that of `Cc1n[nH]c(C)c1S(=O)(=O)N1CCC(Oc2cnccn2)CC1`, 3.15%; in that of `Cc1nc(-c2ccccc2C(=O)O)cc(C2CCN(C(C)C)C2)n1` (stereo unspecified), -13.1%.
For `COCCNC(=O)c1cc(C2CC2)nc2onc(C3CCNC3)c12` (stereo unspecified), the cytotoxicity at 10 µM stood at 7.55%.
The result for `CCOc1cccc(CNC(=O)NC2CC=CC2)c1OC(F)F` reads -49.1%; that for `Cc1ccc(Cl)c(NC(=O)NC2(C)CCOC2)c1` (stereo unspecified), -46.7%; that for `Cc1ccc(NC2CCN(C(=O)CCC3CCCO3)CC2)nn1` (stereo unspecified), -1.2%.
The result for `COC1CCN(CCNC(=O)NCC(C)c2cccc(C)c2)CC1` (stereo unspecified) reads -4.47%.
Regarding `CNC(=O)c1cccnc1N1CCN(C/C=C/c2ccccc2)CC1`, the cytotoxicity at 10 µM was -9.23%.
With `CN(C)c1ccccc1CN1CCC(N2CCCC2=O)CC1`, the cytotoxicity at 10 µM came out at 5.02%.
The result for `CC(=O)Nc1ccc(CNc2cccc(OCCF)c2)cc1` reads -5.35%; that for `CC(NC(=O)CCc1nc(C(C)(C)C)no1)c1nnc2n1CCC2` (stereo unspecified), 12%; that for `Cn1cc(N2CCC(NC(=O)c3ccccc3Cl)C2=O)cn1` (stereo unspecified), 4.35%.
Turning to `O=S1(=O)CCN(c2nc(C3CC3)ns2)CC1`, the cytotoxicity at 10 µM is 2.37%.
In the case of `CC(C)n1cc(CN2CCCN(C(=O)c3ccco3)CC2)cn1` it was -2.27%; in that of `O=C(N1CCC(Oc2ccncc2)C1)C1(c2cccc(F)c2)CC1` (stereo unspecified), -6.52%.
Take `Cc1nc2n(n1)CC(NCC(=O)NCCCOC(C)C)CC2` (stereo unspecified): the cytotoxicity at 10 µM is -5.03%.
`COc1ncccc1NC(=O)NC(C)(C)c1ncc(C)s1`: the cytotoxicity at 10 µM was -9.44%.
The result for `CN(C(=O)CN1CCCC1c1cnn(C)c1)C1(C#N)CCCCC1` (stereo unspecified) reads 1.41%.
Consider `CSC(C)C(=O)NS(=O)(=O)c1ccc(F)c(C(F)(F)F)c1` (stereo unspecified), for which the cytotoxicity at 10 µM is -6.52%.
For the molecule `COc1cccc(NC(=O)N(CCC(F)(F)F)C[C@H](O)CO)c1`, the cytotoxicity at 10 µM was -9.48%.
For the molecule `CC(Cn1cccn1)NC(=O)NCCCN1CCc2ccccc21` (stereo unspecified), the cytotoxicity at 10 µM is -0.449%.
Regarding `Cc1cc(CN2CCN(C(=O)NCCCc3cn[nH]c3C)CC2)on1`, the cytotoxicity at 10 µM was -13.2%.
On to `Cc1ncc(CN(C)CC(O)c2ccc(Br)cc2)s1` (stereo unspecified), for which the cytotoxicity at 10 µM came out at 7.12%.
In the case of `CCc1nc(C(=O)NCc2ccc(N3CCNC(=O)C3)c(F)c2)c[nH]1` it was -7.12%.
The result for `COc1ccccc1OCC(=O)NS(=O)(=O)c1ccccc1F` reads -18%.
The result for `Cc1noc(C)c1CNC(=O)N1CCC(C(O)c2ccccc2)CC1` (stereo unspecified) reads -9.41%; that for `CNC(=O)COc1ccc(CNCc2ccc(F)cc2F)cc1`, -8.6%; that for `COCC1CN(S(=O)(=O)c2cccs2)Cc2ncnn2C1` (stereo unspecified), -120%.
Regarding `CS(=O)(=O)N1C[C@@H]2COC[C@]2(C(=O)NCCc2cccs2)C1`, the cytotoxicity at 10 µM was -110%.
In the case of `O=C(NCCN1CCOC1=O)c1cnc(-c2cccnc2)nc1` it was 0.611%; in that of `CSC(C)CCN1CCCn2nc(CNC(=O)C3CCC3)cc2C1` (stereo unspecified), 0.812%; in that of `O=C(O)c1cc(-c2cc[nH]n2)cc(S(=O)(=O)N2CCCCCC2)c1`, -4.88%.
In the case of `CN(C)C(=O)NCC(=O)N1CCCC2(CCC(=O)N(CC3CC3)C2)C1` (stereo unspecified) it was -8.38%; in that of `COCCN1CC(Nc2nc(C3CCCC3)nc3c2cnn3C)CC1=O` (stereo unspecified), -1.18%.
On to `Cc1ccc(CN2CCN(Cc3nccn3C)[C@H]3CS(=O)(=O)C[C@H]32)o1`, for which the cytotoxicity at 10 µM is -3.65%.
Consider `N[C@@H]1CC[C@@H](NC(=O)c2ccccc2OC(F)(F)C(F)F)C1`, for which the cytotoxicity at 10 µM was -4.85%.
The result for `COc1ccc(N2CCN(C[C@@H](C)CO)CC2=O)cc1` reads 1.99%; that for `CCn1c(CN(C)C)nnc1C1CCN(Cc2cccc(F)c2F)CC1`, 1.49%; that for `CCCSCC(=O)N1CCCC(c2nccn2Cc2ccncc2)C1` (stereo unspecified), 4.69%.
Turning to `COc1ccccc1C1CNC(=O)c2nc(-c3cn(C)nc3C)[nH]c2C1` (stereo unspecified), the cytotoxicity at 10 µM is -1.07%.
The result for `CN(C)Cc1nnc(C2CCCN(Cc3ccc(Cl)s3)C2)n1C` (stereo unspecified) reads -11.1%; that for `CCOCCOc1ccccc1C(=O)N1C[C@H](C2CC2)[C@@H](N)C1`, -0.332%; that for `CC(NCc1cc(O)c2cccc(F)c2n1)c1ccccc1O` (stereo unspecified), 4.28%.
Take `CCc1nnc(CNC(=O)CCCN2CCCCC2)s1`: the cytotoxicity at 10 µM was -15.4%.
As to `COc1cccc(CN2CCN(Cc3ccc4nonc4c3)CC2=O)c1`, the cytotoxicity at 10 µM is -1.98%.
Regarding `OC1CCN(C2CCN(Cc3cnc(-c4cccs4)nc3)CC2)CC1`, the cytotoxicity at 10 µM was -9.77%.
On to `Cc1c(CNC(=O)C2CCCCCN2C)oc2ccccc12` (stereo unspecified), for which the cytotoxicity at 10 µM amounted to 11.4%.
The result for `CSCCCNC(=O)c1coc(Cn2cnc3ccccc32)n1` reads -6.33%; that for `CCC1CN(C(=O)c2ccc(=O)[nH]n2)CCC(=O)N1Cc1ccccc1` (stereo unspecified), 10.4%.
In the case of `CCCNC(=O)c1cc(OC)c(OC)cc1N(C)S(C)(=O)=O` it was -5.18%; in that of `Cc1cc(=O)n(CC(=O)Nc2ccc(Cl)cc2)nc1C`, -1.74%; in that of `Cc1ccccc1CN1CC[C@@]2(O)CCN(C(=O)C3CCC3)C[C@H]2C1`, 27.9%.
Turning to `OC1CCN(C2CCN(Cc3cccc(Cn4cccn4)c3)CC2)CC1`, the cytotoxicity at 10 µM is -1.47%.
The result for `CC(C)(C)n1cc(C2=CCN(CCNC(N)=O)CC2)cn1` reads -3.51%; that for `CN1CCC(N(CCc2ccccc2)C(=O)c2ccc(CO)cc2)CC1`, 1.63%; that for `CNC(=O)CC1CCN(Cc2nc(-c3ccc(SC)cc3)oc2C)CC1`, -8.97%.
The result for `Cc1nc(C)n(C2CCCN(C(=O)COc3ccccc3)C2)n1` (stereo unspecified) reads -2.51%; that for `Cc1ccccc1-n1c(C)cc(C(=O)N2CCn3c(C)nnc3C2)c1C`, -8.51%.
On to `O=C(CCc1ccco1)Nc1cc(C(F)(F)F)c[nH]c1=O`, for which the cytotoxicity at 10 µM was determined as 13.9%.
Consider `CCC1CCCCN1Cc1nc2c(cnn2C)c(=O)[nH]1` (stereo unspecified), for which the cytotoxicity at 10 µM is -3.18%.
In the case of `COc1ccccc1C(=O)NS(=O)(=O)c1cccc(C#N)c1` it was -6.52%; in that of `O=S(=O)(NCc1ccccc1Cn1cncn1)N1CCCCC1`, 2.6%.
With `Cc1nn(C)c(Cl)c1C1CCCN1C(=O)c1cnccn1` (stereo unspecified), the cytotoxicity at 10 µM is -4.73%.
Regarding `COc1ccccc1C(=O)N1CCCC1Cn1cc(C)cn1` (stereo unspecified), the cytotoxicity at 10 µM is -6.49%.
The result for `Cc1nc(NCc2cccc(F)c2)cc(C2CCNCC2)n1` reads 2.79%.
For the molecule `CN(C)C(=O)CN1C[C@H]2CN(Cc3cccc(F)c3)C(=O)[C@H]2C1`, the cytotoxicity at 10 µM was -79.5%.
The result for `COCCN1CCOCC12CCN(C(=O)Cc1cccs1)CC2` reads 10.8%; that for `Cn1nc(COc2cncnc2)c2c1CCN(Cc1ccccn1)C2`, 9.67%.
As to `Cn1nccc1C(=O)N1CC[C@]2(C[C@H](OCc3ccccn3)CO2)C1`, the cytotoxicity at 10 µM was -80.6%.
Regarding `CC(=O)N1CCn2c(-c3cccc(F)c3)cnc2C12CCNCC2`, the cytotoxicity at 10 µM stood at 4.98%.
In the case of `c1ccc(CN2CCCn3nnc(COc4ccccn4)c3C2)nc1` it was 8.43%.
`COc1ncc(C2(O)CCN(Cc3cc(F)ccc3F)CC2)c(OC)n1`: the cytotoxicity at 10 µM was -16.1%.
For the molecule `O=C1C[C@H]2[C@@H](CCN2C(=O)Cc2cccs2)N1Cc1cccnc1`, the cytotoxicity at 10 µM was determined as 7.48%.
In the case of `COCC1CN(Cc2cnn(C)c2)Cc2nn(C)cc21` (stereo unspecified) it was -82.8%.
As for `O=C(c1ccsc1)N1CCC2(CC1)COCCN(Cc1ccncc1)C2`, the cytotoxicity at 10 µM was -89.6%.
On to `COCCN(C)C1COC2(CCN(Cc3ccccn3)CC2)C1` (stereo unspecified), for which the cytotoxicity at 10 µM was -73.4%.
In the case of `CN(C)c1ncc2c(n1)C1(CCN(Cc3ccccc3)C1)COC2` (stereo unspecified) it was -5.07%.
For the molecule `O=C1CC2(CCN(CC3CC3)C2)CN1c1ccc2c(c1)OCO2` (stereo unspecified), the cytotoxicity at 10 µM is -2.47%.
Take `O=C1CO[C@@H]2CN(C3CCOCC3)C[C@H]2N1Cc1cccc(F)c1`: the cytotoxicity at 10 µM is -77%.
The result for `CN1CCN(Cc2cn3c(n2)CN(C(=O)c2ccccn2)CC3)CC1` reads -5.7%.
